Data published in article PMC5788414 (Journal of Medicinal Chemistry, 2017).
Each block holds one molecule with its values, some of them ahead of it. Peptide text beside a SMILES is read from it. * marks the point of attachment. Cbz = O=C(OCc1ccccc1)*

Key:
[1] = test system: RS4;11 acute leukemia cell line; assay: Cell growth inhibition; type: cell-based, human; conditions: for times less potent than 15 in cell growth inhibition: comparator 15; for times more potent than 9 in cell growth inhibition: comparator 9; for times less potent than 23 in cell growth inhibition: comparator 23
[2] = test system: BRD2, BRD3, and BRD4 proteins; assay: Western blotting of BET protein levels in RS4; type: cell-based, human; conditions: RS4;11 cells; for Effect of pretreatment on degradation of BRD2, BRD3, and BRD4 induced by 23: 2 h pretreatment, then 3 h treatment with 23 at 1 nM
BRD2 = BRD2 (Homo sapiens, UniProt P25440); assay: Western blotting of BRD2 protein level in RS4; type: cell-based; conditions: RS4;11 cells, 3 h treatment, Western blot
In short: (§1)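 RS4;11 cells (2 × 10⁶/well) were treated with the test compound at the indicated concentrations for 3 h or 24 h. Cells were lysed in RIPA buffer with protease inhibitors. Lysate (20 μg per lane) was separated by SDS–PAGE, blotted onto PVDF, and probed with BRD2, BRD3 and BRD4 antibodies, with GAPDH as the loading control.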

BRD4 = BRD4 (Homo sapiens, UniProt O60885); assay: Western blotting of BRD4 protein level in RS4; type: cell-based; conditions: RS4;11 cells, 3 h treatment, Western blot
In short: as §1

BRD3 = BRD3 (Homo sapiens, UniProt Q15059); assay: Western blotting of BRD3 protein level in RS4; type: cell-based; conditions: RS4;11 cells, 3 h treatment, Western blot
In short: as §1

BRD2, BRD3, and BRD4 = assay: FP-based competitive binding assays, BET proteins overall; conditions: binding to BRD2, BRD3, BRD4; comparator 8

BRD3, sequence (Q15059 whole entry): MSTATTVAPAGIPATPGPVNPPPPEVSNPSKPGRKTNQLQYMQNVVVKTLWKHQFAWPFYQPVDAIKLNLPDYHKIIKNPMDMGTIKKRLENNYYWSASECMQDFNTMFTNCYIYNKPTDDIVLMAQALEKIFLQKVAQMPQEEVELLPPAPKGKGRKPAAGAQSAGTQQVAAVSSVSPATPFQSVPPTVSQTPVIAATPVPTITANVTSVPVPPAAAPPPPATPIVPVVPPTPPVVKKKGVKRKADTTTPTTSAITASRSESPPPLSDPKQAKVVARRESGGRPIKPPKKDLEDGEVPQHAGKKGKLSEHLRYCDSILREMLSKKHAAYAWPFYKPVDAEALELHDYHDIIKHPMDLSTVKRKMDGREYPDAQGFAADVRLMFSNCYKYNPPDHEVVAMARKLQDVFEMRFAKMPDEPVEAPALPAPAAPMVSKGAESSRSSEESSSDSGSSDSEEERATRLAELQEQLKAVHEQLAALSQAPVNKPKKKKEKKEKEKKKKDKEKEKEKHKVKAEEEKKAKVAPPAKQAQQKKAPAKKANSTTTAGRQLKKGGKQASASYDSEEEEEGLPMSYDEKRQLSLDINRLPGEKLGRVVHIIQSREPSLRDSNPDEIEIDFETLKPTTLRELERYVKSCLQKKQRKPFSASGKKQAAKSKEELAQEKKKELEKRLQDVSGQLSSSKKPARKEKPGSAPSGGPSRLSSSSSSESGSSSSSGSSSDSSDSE
BRD2, sequence (P25440 whole entry): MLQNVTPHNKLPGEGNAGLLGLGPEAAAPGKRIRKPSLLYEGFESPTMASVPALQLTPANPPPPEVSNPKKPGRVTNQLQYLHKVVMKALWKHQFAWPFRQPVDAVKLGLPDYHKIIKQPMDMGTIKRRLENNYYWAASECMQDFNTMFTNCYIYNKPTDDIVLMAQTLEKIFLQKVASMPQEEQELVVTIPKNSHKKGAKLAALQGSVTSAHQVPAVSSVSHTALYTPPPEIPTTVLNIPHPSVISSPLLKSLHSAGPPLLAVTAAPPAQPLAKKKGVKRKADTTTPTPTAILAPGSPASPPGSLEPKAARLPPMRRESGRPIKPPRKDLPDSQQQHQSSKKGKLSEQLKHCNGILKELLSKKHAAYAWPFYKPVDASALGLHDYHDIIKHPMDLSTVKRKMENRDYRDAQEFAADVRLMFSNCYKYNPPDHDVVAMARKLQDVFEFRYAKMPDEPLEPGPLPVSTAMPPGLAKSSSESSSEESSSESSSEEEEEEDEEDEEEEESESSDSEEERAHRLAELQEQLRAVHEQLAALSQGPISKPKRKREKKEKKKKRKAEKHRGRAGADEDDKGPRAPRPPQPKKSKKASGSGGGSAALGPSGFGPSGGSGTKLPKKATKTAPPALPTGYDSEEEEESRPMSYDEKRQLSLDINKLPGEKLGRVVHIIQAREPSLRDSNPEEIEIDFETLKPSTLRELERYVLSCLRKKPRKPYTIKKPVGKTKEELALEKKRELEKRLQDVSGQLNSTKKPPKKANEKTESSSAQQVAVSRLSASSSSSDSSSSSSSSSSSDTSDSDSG

Molecule: 4-((3-Cyclopropyl-1-ethyl-1H-pyrazol-5-yl)amino)-7-(3,5-dimethylisoxazol-4-yl)-N-(2-((2-(2,6-dioxopiperidin-3-yl)-1,3-dioxoisoindolin-4-yl)amino)ethyl)-6-methoxy-9H-pyrimido[4,5-b]indole-2-carboxamide [Compound 17]
times less potent than 15 in cell growth inhibition [1]: 10 times

Molecule: 4-((3-Cyclopropyl-1-ethyl-1H-pyrazol-5-yl)amino)-7-(3,5-dimethylisoxazol-4-yl)-N-(3-((2-(2,6-dioxopiperidin-3-yl)-1,3-dioxoisoindolin-4-yl)amino)propyl)-6-methoxy-9H-pyrimido[4,5-b]indole-2-carboxamide [Compound 16]
times less potent than 15 in cell growth inhibition [1]: 5 times

Molecule: CCn1nc(C2CC2)cc1Nc1nc(C(=O)NCCCCNC(=O)COc2cccc3c2C(=O)N(C2CCC(=O)NC2=O)C3=O)nc2[nH]c3cc(-c4c(C)noc4C)c(OC)cc3c12 (stereo not shown) [Compound 9, 4-((3-Cyclopropyl-1-ethyl-1H-pyrazol-5-yl)amino)-7-(3,5-dimethylisoxazol-4-yl)-N-(4-(2-((2-(2,6-dioxopiperidin-3-yl)-1,3-dioxoisoindolin-4-yl)oxy)acetamido)butyl)-6-methoxy-9H-pyrimido[4,5-b]indole-2-carboxamide]
times more potent than 8 in cell growth inhibition ([1]; comparator 8): 6 times | Lowest concentrations effective in decreasing the level of BRD2, BRD3, and BRD4 proteins ([2]; 3 h treatment, Western blot): 3 to 10 nM

Molecule: CCn1nc(C2CC2)cc1Nc1nc(C(=O)NCCCCNC(=O)CNc2cccc3c2C(=O)N(C2CCC(=O)NC2=O)C3=O)nc2[nH]c3cc(-c4c(C)noc4C)c(OC)cc3c12 (stereo not shown) [Compound 10, 4-((3-Cyclopropyl-1-ethyl-1H-pyrazol-5-yl)amino)-7-(3,5-dimethylisoxazol-4-yl)-N-(4-(2-((2-(2,6-dioxopiperidin-3-yl)-1,3-dioxoisoindolin-4-yl)amino)acetamido)butyl)-6-methoxy-9H-pyrimido[4,5-b]indole-2-carboxamide]
times more potent than 9 in cell growth inhibition [1]: 2 times

Molecule: CCn1nc(C2CC2)cc1Nc1nc(C(=O)NCCCCCCCOc2cccc3c2C(=O)N(C2CCC(=O)NC2=O)C3=O)nc2[nH]c3cc(-c4c(C)noc4C)c(OC)cc3c12 (stereo not shown) [Compound 11, 4-((3-Cyclopropyl-1-ethyl-1H-pyrazol-5-yl)amino)-7-(3,5-dimethylisoxazol-4-yl)-N-(7-((2-(2,6-dioxopiperidin-3-yl)-1,3-dioxoisoindolin-4-yl)oxy)heptyl)-6-methoxy-9H-pyrimido[4,5-b]indole-2-carboxamide]
times more potent than 9 in cell growth inhibition [1]: 10 times

Molecule: CCn1nc(C2CC2)cc1Nc1nc(C(=O)NCCCCCCCNc2cccc3c2C(=O)N(C2CCC(=O)NC2=O)C3=O)nc2[nH]c3cc(-c4c(C)noc4C)c(OC)cc3c12 (stereo not shown) [Compound 12, 4-((3-Cyclopropyl-1-ethyl-1H-pyrazol-5-yl)amino)-7-(3,5-dimethylisoxazol-4-yl)-N-(7-((2-(2,6-dioxopiperidin-3-yl)-1,3-dioxoisoindolin-4-yl)amino)heptyl)-6-methoxy-9H-pyrimido[4,5-b]indole-2-carboxamide]
times more potent than 10 in cell growth inhibition ([1]; comparator 10): 10 times

Molecule: CCn1nc(C2CC2)cc1Nc1nc(C(=O)NCCCCCCNc2cccc3c2C(=O)N(C2CCC(=O)NC2=O)C3=O)nc2[nH]c3cc(-c4c(C)noc4C)c(OC)cc3c12 (stereo not shown) [Compound 13, 4-((3-Cyclopropyl-1-ethyl-1H-pyrazol-5-yl)amino)-7-(3,5-dimethylisoxazol-4-yl)-N-(6-((2-(2,6-dioxopiperidin-3-yl)-1,3-dioxoisoindolin-4-yl)amino)hexyl)-6-methoxy-9H-pyrimido[4,5-b]indole-2-carboxamide]
times less potent than 12 in cell growth inhibition ([1]; comparator 12): 3 times

Molecule: CCn1nc(C2CC2)cc1Nc1nc(C(=O)NCCCCNc2cccc3c2C(=O)N(C2CCC(=O)NC2=O)C3=O)nc2[nH]c3cc(-c4c(C)noc4C)c(OC)cc3c12 (stereo not shown) [Compound 15, 4-((3-Cyclopropyl-1-ethyl-1H-pyrazol-5-yl)amino)-7-(3,5-dimethylisoxazol-4-yl)-N-(4-((2-(2,6-dioxopiperidin-3-yl)-1,3-dioxoisoindolin-4-yl)amino)butyl)-6-methoxy-9H-pyrimido[4,5-b]indole-2-carboxamide]
times less potent than 14 in cell growth inhibition ([1]; comparator 14): ~3 times

Molecule: CCn1nc(C2CC2)cc1Nc1nc(C(=O)NCCOCCCc2cccc3c2C(=O)N(C2CCC(=O)NC2=O)C3=O)nc2[nH]c3cc(-c4c(C)noc4C)c(OC)cc3c12 (stereo not shown) [Compound 19, 4-((3-Cyclopropyl-1-ethyl-1H-pyrazol-5-yl)amino)-7-(3,5-dimethylisoxazol-4-yl)-N-(2-(3-(2-(2,6-dioxopiperidin-3-yl)-1,3-dioxoisoindolin-4-yl)propoxy)ethyl)-6-methoxy-9H-pyrimido[4,5-b]indole-2-carboxamide]
times less potent than 18 in cell growth inhibition ([1]; comparator 18): 2 times

Lowest concentration effective in decreasing the level of BRD2 protein (BRD2): 0.3 nM | Lowest concentration effective in decreasing the level of BRD4 protein (BRD4): 0.3 nM | Lowest concentration effective in decreasing the level of BRD3 protein (BRD3): 0.1 nM
Molecule: CCn1nc(C2CC2)cc1Nc1nc(C(=O)NCCCCCCc2cccc3c2CN(C2CCC(=O)NC2=O)C3=O)nc2[nH]c3cc(-c4c(C)noc4C)c(OC)cc3c12 (stereo not shown) [Compound 21, 4-((3-Cyclopropyl-1-ethyl-1H-pyrazol-5-yl)amino)-7-(3,5-dimethylisoxazol-4-yl)-N-(6-(2-(2,6-dioxopiperidin-3-yl)-1-oxoisoindolin-4-yl)hexyl)-6-methoxy-9H-pyrimido[4,5-b]indole-2-carboxamide]

Molecule: CCn1nc(C2CC2)cc1Nc1nc(C(=O)NCCOCCCc2cccc3c2CN(C2CCC(=O)NC2=O)C3=O)nc2[nH]c3cc(-c4c(C)noc4C)c(OC)cc3c12 (stereo not shown) [Compound 22, 4-((3-Cyclopropyl-1-ethyl-1H-pyrazol-5-yl)amino)-7-(3,5-dimethylisoxazol-4-yl)-N-(2-(3-(2-(2,6-dioxopiperidin-3-yl)-1-oxoisoindolin-4-yl)propoxy)ethyl)-6-methoxy-9H-pyrimido[4,5-b]indole-2-carboxamide]
times less potent than 19 in cell growth inhibition ([1]; comparator 19): 2 times

Lowest concentration effective in decreasing the level of BRD2 protein (BRD2): 3 nM | Lowest concentration effective in decreasing the level of BRD4 protein (BRD4): 3 nM | Lowest concentration effective in decreasing the level of BRD3 protein (BRD3): 1 nM
Molecule: CCn1nc(C2CC2)cc1Nc1nc(C(=O)NCCCCc2cccc3c2CN(C2CCC(=O)NC2=O)C3=O)nc2[nH]c3cc(-c4c(C)noc4C)c(OC)cc3c12 (stereo not shown) [Compound 24, 4-((3-Cyclopropyl-1-ethyl-1H-pyrazol-5-yl)amino)-7-(3,5-dimethylisoxazol-4-yl)-N-(4-(2-(2,6-dioxopiperidin-3-yl)-1-oxoisoindolin-4-yl)butyl)-6-methoxy-9H-pyrimido[4,5-b]indole-2-carboxamide]
times less potent than 23 in cell growth inhibition [1]: 19 times

Lowest concentration effective in decreasing the level of BRD2 protein (BRD2): less potent and effective | Lowest concentration effective in decreasing the level of BRD4 protein (BRD4): 10 nM | Lowest concentration effective in decreasing the level of BRD3 protein (BRD3): 10 nM
Molecule: CCn1nc(C2CC2)cc1Nc1nc(C(=O)NCCCc2cccc3c2CN(C2CCC(=O)NC2=O)C3=O)nc2[nH]c3cc(-c4c(C)noc4C)c(OC)cc3c12 (stereo not shown) [Compound 25, 4-((3-Cyclopropyl-1-ethyl-1H-pyrazol-5-yl)amino)-7-(3,5-dimethylisoxazol-4-yl)-N-(3-(2-(2,6-dioxopiperidin-3-yl)-1-oxoisoindolin-4-yl)propyl)-6-methoxy-9H-pyrimido[4,5-b]indole-2-carboxamide]
times less potent than 23 in cell growth inhibition [1]: 188 times

Molecule: CCn1nc(C2CC2)cc1Nc1nc(C(=O)NCCCCCc2cccc3c2CN(C2CCC(=O)N(C)C2=O)C3=O)nc2[nH]c3cc(-c4c(C)noc4C)c(OC)cc3c12 (stereo not shown) [Compound 26, 4-((3-Cyclopropyl-1-ethyl-1H-pyrazol-5-yl)amino)-7-(3,5-dimethylisoxazol-4-yl)-6-methoxy-N-(5-(2-(1-methyl-2,6-dioxopiperidin-3-yl)-1-oxoisoindolin-4-yl)pentyl)-9H-pyrimido[4,5-b]indole-2-carboxamide]
times less potent than 23 in cell growth inhibition [1]: > 600 times | Effect on the level of BRD2, BRD3, and BRD4 proteins ([2]; 3 h treatment, Western blot): fails to induce degradation

times less potent than 8 in binding affinity (BRD2, BRD3, and BRD4): > 100 times
Molecule: CNC(=O)c1ncc2c(n1)[nH]c1cc(-c3c(C)noc3C)c(OC)cc12 [Compound 28, 7-(3,5-Dimethylisoxazol-4-yl)-6-methoxy-N-methyl-9H-pyrimido[4,5-b]indole-2-carboxamide]

Molecule: CC(C)C[C@@H](C=O)NC(=O)[C@H](CC(C)C)NC(=O)[C@H](CC(C)C)NC(=O)OCc1ccccc1 [MG-132, reference compound] (Cbz-Leu-Leu-Leu-aldehyde)
Effect of pretreatment on degradation of BRD2, BRD3, and BRD4 induced by 23 [2]: completely block

Molecule: NS(=O)(=O)OC[C@@H]1C[C@@H](n2ccc3c(N[C@H]4CCc5ccccc54)ncnc32)C[C@@H]1O [MLN4924, reference compound]
Effect of pretreatment on degradation of BRD2, BRD3, and BRD4 induced by 23 [2]: completely block

Molecule: Nc1cccc2c1CN(C1CCC(=O)NC1=O)C2=O (stereo not shown) [lenalidomide, reference compound]
Effect of pretreatment on degradation of BRD2, BRD3, and BRD4 induced by 23 [2]: effectively blocks
